Published values pooled from the literature.
Target: MAP kinase-activated protein kinase 5 (MAPKAPK5, Homo sapiens, UniProt Q8IW41)
One construct used (Q8IW41 1-473): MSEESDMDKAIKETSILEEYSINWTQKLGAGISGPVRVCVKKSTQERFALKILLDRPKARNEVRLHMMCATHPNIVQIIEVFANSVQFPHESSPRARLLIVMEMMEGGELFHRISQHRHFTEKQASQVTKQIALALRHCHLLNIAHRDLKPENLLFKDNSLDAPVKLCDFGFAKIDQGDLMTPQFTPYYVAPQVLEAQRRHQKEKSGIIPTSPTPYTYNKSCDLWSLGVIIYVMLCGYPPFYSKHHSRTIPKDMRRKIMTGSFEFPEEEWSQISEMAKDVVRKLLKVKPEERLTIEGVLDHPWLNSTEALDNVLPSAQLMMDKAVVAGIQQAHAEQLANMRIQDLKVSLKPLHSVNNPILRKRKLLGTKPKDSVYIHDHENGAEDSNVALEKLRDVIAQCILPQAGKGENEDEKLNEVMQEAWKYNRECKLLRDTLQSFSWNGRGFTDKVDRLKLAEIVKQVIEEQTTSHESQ

Structure (SMILES) | read-out | mode | method | concentration | endpoint | value
C#Cc1n[nH]c2c(-c3cn([C@@H](C)c4ccccc4)c(=O)[nH]c3=O)cc(F)cc12 | enzyme activity | inhibitor |  | 0.1 µM | inhibition | 1.8%
Cn1cncc1[C@](O)(COc1ccc(C#N)cc1-c1ccc(OC(F)(F)F)cc1)c1ccc(C#N)cc1 | cell-free assay |  | competition with immobilised ligand | 1 µM | remaining binding | 90%
CC(C)(C)c1cc(C=C(C#N)C#N)cc(Br)c1O | enzyme activity | inhibitor |  | 0.5 µM | remaining activity | 97.4%
COc1cc(Nc2ncc(F)c(Nc3ccc4c(n3)NC(=O)C(C)(C)O4)n2)cc(OC)c1OC | binding |  | competition with immobilised ligand | 10 µM | inhibition | 19%
COc1ncccc1-c1cnn2ccc(N3CCN(C(=O)OC(C)C)CC3)nc12 | binding |  | competition with immobilised ligand | 1 µM | remaining binding | 100%
Cn1cc(-c2cccc(N3CCc4c(sc5c4CC(C)(C)C5)C3=O)c2CO)cc(Nc2ccncn2)c1=O | enzyme activity | inhibitor |  | 1 µM | inhibition | 3%
C#Cc1n[nH]c2c(-c3cn(C(C)c4ccccn4)c(=O)[nH]c3=O)cc(F)cc12 (centres unmarked) | enzyme activity | inhibitor |  | 1 µM | inhibition | 5.8%
Cn1cc(-c2cc(F)cc(N3CCn4c(cc5c4CCCC5)C3=O)c2CO)cc(Nc2ccc(N3CCN(C4COC4)CC3)cn2)c1=O | enzyme activity | inhibitor |  | 0.1 µM | inhibition | 9%
Nc1ncc(-c2nc(N3CCOCC3)nc(N3CCOCC3)n2)c(C(F)F)n1 | binding |  | competition with immobilised ligand | 10 µM | remaining binding | 72%
N#CC1(c2ccccn2)CCN(Cc2cc(C(=O)O)c(=O)n3ccccc23)CC1 | cell-free assay |  | competition with immobilised ligand | 1 µM | remaining binding | 56%
O=c1[nH]c2ccccc2n1C1CCN(Cc2ccc(-c3[nH]c4cc5ncnc5cc4nc3-c3ccccc3)cc2)CC1 | cell-free assay |  |  | 0.5 µM | remaining signal | 97.4%
